Data taken from ChEMBL document CHEMBL1135768, “Design, synthesis, and SAR of tachykinin antagonists: modulation of balance in NK(1)/NK(2) receptor antagonist activity” (J Med Chem, 2002).

Experiments:
[1] = test system: Substance-P receptor (Oryctolagus cuniculus); assay: Tested for the binding affinity towards tachykinin receptor 1 (NK1) in rabbit pulmonary artery tissue
[2] = molecular target: T1, Substance-K receptor (Oryctolagus cuniculus) (UniProt P79218); assay: Tested for the binding affinity towards tachykinin receptor 2 (NK2) in rabbit pulmonary artery tissue
T1 sequence (whole entry): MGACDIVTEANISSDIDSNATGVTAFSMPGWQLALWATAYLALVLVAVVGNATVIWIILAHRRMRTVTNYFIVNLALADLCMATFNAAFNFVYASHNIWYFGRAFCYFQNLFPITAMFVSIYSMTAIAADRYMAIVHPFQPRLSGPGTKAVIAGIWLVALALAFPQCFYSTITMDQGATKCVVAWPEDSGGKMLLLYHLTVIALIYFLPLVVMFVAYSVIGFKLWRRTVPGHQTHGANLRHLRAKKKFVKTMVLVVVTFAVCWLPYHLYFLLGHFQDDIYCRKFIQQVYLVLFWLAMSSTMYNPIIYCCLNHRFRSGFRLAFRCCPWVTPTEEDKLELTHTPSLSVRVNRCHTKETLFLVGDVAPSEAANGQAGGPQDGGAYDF

[3] = molecular target: T2, Substance-K receptor (Cavia porcellus) (UniProt Q64077); assay: In vivo potency as dose ratio (ED50 ratio for Tachykinin receptor 2 (NK2) in presence and absence of antagonist) in guinea pig PMM after intravenous administration at a dose 10 uM/Kg
T2 sequence (whole entry): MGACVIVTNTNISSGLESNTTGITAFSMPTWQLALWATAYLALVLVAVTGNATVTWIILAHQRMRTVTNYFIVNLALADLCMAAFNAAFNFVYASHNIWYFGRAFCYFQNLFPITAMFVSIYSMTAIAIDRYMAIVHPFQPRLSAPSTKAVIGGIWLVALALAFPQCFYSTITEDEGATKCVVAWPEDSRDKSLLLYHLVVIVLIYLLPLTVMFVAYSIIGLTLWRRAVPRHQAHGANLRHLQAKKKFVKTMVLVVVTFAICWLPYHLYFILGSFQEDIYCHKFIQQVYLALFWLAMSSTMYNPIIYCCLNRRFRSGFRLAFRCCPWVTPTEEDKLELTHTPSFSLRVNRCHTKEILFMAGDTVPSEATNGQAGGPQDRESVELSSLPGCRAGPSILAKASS

[4] = molecular target: Substance-P receptor (Cavia porcellus) (UniProt P30547); assay: In vivo potency as dose ratio (ED50 ratio for Tachykinin receptor 1 in presence and absence of antagonist) in guinea pig PMM after oral administration at a dose 30 uM/Kg
Sequence of Substance-P receptor (Cavia porcellus) (P30547 whole entry): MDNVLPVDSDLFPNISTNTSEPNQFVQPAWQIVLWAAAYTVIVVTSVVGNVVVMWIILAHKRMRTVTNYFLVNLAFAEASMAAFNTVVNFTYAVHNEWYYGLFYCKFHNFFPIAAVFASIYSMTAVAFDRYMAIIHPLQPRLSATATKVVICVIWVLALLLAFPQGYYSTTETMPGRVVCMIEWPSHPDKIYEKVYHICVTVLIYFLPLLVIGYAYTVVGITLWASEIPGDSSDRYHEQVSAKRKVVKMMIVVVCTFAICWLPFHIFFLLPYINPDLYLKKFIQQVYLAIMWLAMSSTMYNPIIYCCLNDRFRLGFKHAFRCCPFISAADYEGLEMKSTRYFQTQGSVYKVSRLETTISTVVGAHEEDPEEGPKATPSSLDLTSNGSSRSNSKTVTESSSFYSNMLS

[5] = molecular target: T2, Substance-K receptor (Cavia porcellus); assay: In vivo potency as dose ratio (ED50 ratio for Tachykinin receptor 2 (NK2) in presence and absence of antagonist) in guinea pig PMM after oral administration at a dose 30 uM/Kg
[6] = molecular target: Substance-P receptor (Cavia porcellus) (UniProt P30547); assay: In vivo potency as dose ratio (ED50 ratio for Tachykinin receptor 1 in presence and absence of antagonist) in guinea pig PMM after intravenous administration at a dose 10 uM/Kg
[7] = molecular target: Substance-P receptor (Cavia porcellus) (UniProt P30547); assay: In vivo binding affinity towards Tachykinin receptor 1 after oral administration in presence of agonist ASMSP in guinea pig pulmonary tissue in lung plasma extravation assay; format: organism-based
Method in brief: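 Guinea pig lung plasma extravasation model. Antagonist dosed orally; NK1-selective agonist ASMSP challenge 2 h postdose. Single ED50 calculated from dose response in three to six animals per dose over 4–5 dose levels, doses staggered across several days.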

[8] = molecular target: T3, Neuromedin-K receptor (Homo sapiens, UniProt P29371); assay: Inhibition of binding of [125I]MPNI to human Tachykinin receptor 3 (NK3) expressed in mouse erythroleukemia cells; format: cell-based
T3 sequence (P29371 whole entry): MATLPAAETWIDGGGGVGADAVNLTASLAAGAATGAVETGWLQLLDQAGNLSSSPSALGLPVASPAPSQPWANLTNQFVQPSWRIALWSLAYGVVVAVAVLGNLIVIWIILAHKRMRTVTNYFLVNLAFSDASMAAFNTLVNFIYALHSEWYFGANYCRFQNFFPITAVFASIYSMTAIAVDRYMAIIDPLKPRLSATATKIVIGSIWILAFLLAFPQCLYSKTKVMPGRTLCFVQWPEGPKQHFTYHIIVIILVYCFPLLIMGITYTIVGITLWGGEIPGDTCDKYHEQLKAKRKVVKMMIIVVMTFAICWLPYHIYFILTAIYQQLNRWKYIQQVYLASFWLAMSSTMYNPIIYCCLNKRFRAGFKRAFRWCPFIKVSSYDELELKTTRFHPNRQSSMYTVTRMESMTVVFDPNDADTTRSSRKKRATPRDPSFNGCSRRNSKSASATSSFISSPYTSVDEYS

[9] = Bioavailability in rat (dose 1-10 uM/kg i.v.); format: ADME, organism-based; settings: in vivo, iv
Method in brief: (§1)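 Compound given to rat (n = 3) or dog (n = 1) by iv bolus at 1–10 μmol/kg, or orally at 10–100 μmol/kg, as a solution in 75% poly(ethylene glycol) 400 in normal saline.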

[10] = molecular target: Substance-P receptor (Homo sapiens, UniProt P25103); assay: Inhibition of binding of [3H]SP to Tachykinin receptor 1 of human tachykinin receptor expressed in mouse erythroleukemia cells; format: cell-based
Sequence of Substance-P receptor (P25103 whole entry): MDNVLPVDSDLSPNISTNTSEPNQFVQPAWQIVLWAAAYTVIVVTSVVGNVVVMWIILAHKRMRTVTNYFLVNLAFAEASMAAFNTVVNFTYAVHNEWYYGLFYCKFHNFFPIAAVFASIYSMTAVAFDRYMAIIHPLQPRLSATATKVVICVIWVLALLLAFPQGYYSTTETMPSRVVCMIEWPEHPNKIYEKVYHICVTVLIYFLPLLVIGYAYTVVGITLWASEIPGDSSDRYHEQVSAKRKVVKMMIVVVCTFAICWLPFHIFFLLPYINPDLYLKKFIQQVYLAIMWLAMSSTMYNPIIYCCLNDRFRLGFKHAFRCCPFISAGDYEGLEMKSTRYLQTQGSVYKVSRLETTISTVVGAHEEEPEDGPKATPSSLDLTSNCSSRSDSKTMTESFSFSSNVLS

[11] = Bioavailability in dog (dose 1-10 uM/kg i.v.); format: ADME, organism-based, Canis lupus familiaris; settings: in vivo, iv
Method in brief: as §1

[12] = molecular target: T4, Substance-K receptor (Homo sapiens, UniProt P21452); assay: Inhibition of binding of [3H]NKA to human Tachykinin receptor 2 (NK2) expressed in mouse erythroleukemia cells; format: cell-based
T4 sequence (P21452 whole entry): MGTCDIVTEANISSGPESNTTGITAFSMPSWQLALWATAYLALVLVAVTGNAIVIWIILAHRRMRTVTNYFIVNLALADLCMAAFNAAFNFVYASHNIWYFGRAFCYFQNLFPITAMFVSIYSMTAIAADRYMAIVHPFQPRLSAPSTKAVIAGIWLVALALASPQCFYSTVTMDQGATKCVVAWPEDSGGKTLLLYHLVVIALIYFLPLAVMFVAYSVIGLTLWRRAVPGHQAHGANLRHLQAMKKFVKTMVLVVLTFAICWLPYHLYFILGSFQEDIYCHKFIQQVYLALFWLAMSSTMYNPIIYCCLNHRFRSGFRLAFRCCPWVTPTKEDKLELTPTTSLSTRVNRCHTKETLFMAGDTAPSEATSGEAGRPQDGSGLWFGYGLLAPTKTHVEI

SMILES | pKB [1] | pKB [2] | further results
CN(C[C@@H](CCN1CCC(c2ccccc2[S@+](C)[O-])CC1)c1ccc(Cl)c(Cl)c1)C(=O)c1cc(C#N)c(Br)c2ccccc12 | 7.78 | 6.99 | –
CN(C[C@@H](CCN1CCC(c2ccccc2[S@+](C)[O-])CC1)c1ccc(Cl)c(Cl)c1)C(=O)c1cc(C#N)c(F)c2ccccc12 | 6.75 | 6.2 | –
COc1c(C#N)cc2ccccc2c1C(=O)N(C)C[C@@H](CCN1CCC(C(=O)N(C)C)(N2CCCCC2=O)CC1)c1ccc(Cl)c(Cl)c1 | 7.88 | 7.7 | –
CN(C[C@@H](CCN1CCC(c2ccc(F)cc2[S@+](C)[O-])CC1)c1ccc(Cl)c(Cl)c1)C(=O)c1cc(C#N)cc2ccccc12 | 8.01 | 8.38 | dose ratio [3]: 153; dose ratio [4]: 4; dose ratio [5]: 5; dose ratio [6]: 126
CN(C[C@@H](CCN1CCC(c2ccc(C(N)=O)cc2[S+](C)[O-])CC1)c1ccc(Cl)c(Cl)c1)C(=O)c1cc(C#N)cc2ccccc12 (mixture of isomers) | 8.53 | 6.92 | –
CN(C[C@@H](CCN1CCC(c2ccccc2[S@+](C)[O-])CC1)c1ccc(Cl)c(Cl)c1)C(=O)c1cc(C#N)c(C#N)c2ccccc12 | 7.76 | 7.65 | –
COC(=O)c1ccc(C2CCN(CC[C@H](CN(C)C(=O)c3c(OC)c(C#N)cc4ccccc34)c3ccc(Cl)c(Cl)c3)CC2)c([S+](C)[O-])c1 (some centres not stated) | 8.85 | < 7 | –
COc1c(C#N)cc2ccccc2c1C(=O)N(C)C[C@@H](CCN1CCC(c2ccccc2[S@+](C)[O-])CC1)c1ccc(Cl)c(Cl)c1 | – | – | ED50 [7]: 0.07 µmol/kg; Ki [8]: 220 nM; dose ratio [3]: 14; dose ratio [4]: 610; bioavailability [9]: 12%; Ki [10]: 0.17 nM; bioavailability [11]: 51%; Ki [12]: 67 nM; dose ratio [5]: 2
CN(C)C(=O)C1(N2CCCCC2=O)CCN(CC[C@H](CN(C)C(=O)c2cc(C#N)cc3ccccc23)c2ccc(Cl)c(Cl)c2)CC1 | 7.36 | 8.52 | –
CNC(=O)C1(N2CCOCC2=O)CCN(CC[C@H](CN(C)C(=O)c2c(OC)c(C#N)cc3ccccc23)c2ccc(Cl)c(Cl)c2)CC1 | 8.55 | 7.79 | –
CCN1C(=O)c2ccccc2[C@H]1[C@@H](CCN1CCC(c2ccccc2[S@+](C)[O-])CC1)c1ccc(Cl)c(Cl)c1 | – | – | Ki [8]: 9190 nM; Ki [12]: 0.92 nM
COc1c(C#N)cc2ccccc2c1C(=O)N(C)C[C@@H](CCN1CCC(N2CCCNC2=O)CC1)c1ccc(Cl)c(Cl)c1 | 8.45 | 7.92 | –
COC(=O)c1ccc(C2CCN(CC[C@H](CN(C)C(=O)c3cc(C#N)cc4ccccc34)c3ccc(Cl)c(Cl)c3)CC2)c([S+](C)[O-])c1 (mixture of isomers) | 7.92 | 6.84 | –
CN(C[C@@H](CCN1CCC(c2c(F)cccc2[S+](C)[O-])CC1)c1ccc(Cl)c(Cl)c1)C(=O)c1cc(C#N)cc2ccccc12 (some centres not stated) | 7.25 | 6.83 | –
CNC(=O)C1(N2CCCNC2=O)CCN(CC[C@H](CN(C)C(=O)c2c(OC)c(C#N)cc3ccccc23)c2ccc(Cl)c(Cl)c2)CC1 | 8.14 | 8.11 | –
CN(C[C@@H](CCN1CCC(c2ccc([S+](C)[O-])cc2[S+](C)[O-])CC1)c1ccc(Cl)c(Cl)c1)C(=O)c1cc(C#N)cc2ccccc12 (mixture of isomers) | 7.33 | 8.27 | –

Second part, led by results:

pKB [1] | pKB [2] | SMILES | further results
8.18 | 7.86 | CN(C[C@@H](CCN1CCC(N2CCCNC2=O)CC1)c1ccc(Cl)c(Cl)c1)C(=O)c1cc(C#N)cc2ccccc12 | –
7.87 | 6.38 | CN(C[C@@H](CCN1CCC(c2ccc(C(=O)O)cc2[S+](C)[O-])CC1)c1ccc(Cl)c(Cl)c1)C(=O)c1cc(C#N)cc2ccccc12 (mixture of isomers) | –
8 | 8.12 | CN(C[C@@H](CCN1CCC(c2ccc(Br)cc2[S@+](C)[O-])CC1)c1ccc(Cl)c(Cl)c1)C(=O)c1cc(C#N)cc2ccccc12 | dose ratio [3]: 30; dose ratio [6]: 11
7.33 | 8.44 | CNC(=O)C1(N2CCCCC2=O)CCN(CC[C@H](CN(C)C(=O)c2cc(C#N)cc3ccccc23)c2ccc(Cl)c(Cl)c2)CC1 | –
– | 8.48 | CN(C[C@@H](CCN1CCC(c2ccccc2[S+](C)[O-])CC1)c1ccc(Cl)c(Cl)c1)C(=O)c1cc(C#N)cc2ccccc12 (mixture of isomers) | –
8.26 | 8.34 | CN(C[C@@H](CCN1CCC(c2cc(F)ccc2[S+](C)[O-])CC1)c1ccc(Cl)c(Cl)c1)C(=O)c1cc(C#N)cc2ccccc12 (mixture of isomers) | –
7.6 | 8.22 | CNC(=O)C1(N2CCCNC2=O)CCN(CC[C@H](CN(C)C(=O)c2cc(C#N)cc3ccccc23)c2ccc(Cl)c(Cl)c2)CC1 | –
8.46 | 8.55 | CN(C[C@@H](CCN1CCC(c2cc(Br)ccc2[S+](C)[O-])CC1)c1ccc(Cl)c(Cl)c1)C(=O)c1cc(C#N)cc2ccccc12 (mixture of isomers) | –
7.77 | 6.42 | CN(C[C@@H](CCN1CCC(c2ccccc2[S@+](C)[O-])CC1)c1ccc(Cl)c(Cl)c1)C(=O)c1cc(C#N)cc2cc(C#N)ccc12 | –
7.51 | 7.81 | CNC(=O)C1(N2CCOCC2=O)CCN(CC[C@H](CN(C)C(=O)c2cc(C#N)cc3ccccc23)c2ccc(Cl)c(Cl)c2)CC1 | –
8.02 | 7.31 | CN(C[C@@H](CCN1CCC(c2ccccc2[S@+](C)[O-])CC1)c1ccc(Cl)c(Cl)c1)C(=O)c1cc(C#N)cc2cc(O)ccc12 | –
8.93 | 8.34 | CN(C[C@@H](CCN1CCC(c2ccc(O)cc2[S+](C)[O-])CC1)c1ccc(Cl)c(Cl)c1)C(=O)c1cc(C#N)cc2ccccc12 (mixture of isomers) | –
7 | 7.97 | COc1ccc2c(C(=O)N(C)C[C@@H](CCN3CCC(c4ccccc4[S@+](C)[O-])CC3)c3ccc(Cl)c(Cl)c3)cc(C#N)cc2c1 | –
8.53 | 7.8 | Cc1c(C#N)cc(C(=O)N(C)C[C@@H](CCN2CCC(c3ccccc3[S@+](C)[O-])CC2)c2ccc(Cl)c(Cl)c2)c2ccccc12 | –
